One assay relates to Vero. The assay is described as follows: Cytotoxicity against african green monkey Vero cells by green fluorescent protein microplate assay. The assay is classed as cell-based. The note with it: Chlorocebus sabaeus. The essentials: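 Vero cells (African green monkey kidney […]) tested in the green fluorescent protein microplate assay (GFPMA), the same format the paper used for Mycobacterium tuberculosis H37Ra.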

The subject of another assay is NCI-H187. The assay is described as follows: Cytotoxicity against human NCI-H187 cells after 45 hrs by resazurin microplate assay. The note with it: NCI-H187, 45 h. It counts as functional, cell-based. Put shortly:
(§1)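 Human cancer cell panel in the resazurin microplate assay: KB (oral epidermoid carcinoma), MCF-7 (breast cancer) and NCI-H187 (small-cell lung cancer).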
For orientation: The colour change of resazurin is a common sign of viable cells or microbes.

The test system of the next assay is Candida albicans. Put plainly: Antifungal activity against Candida albicans after 45 hrs by resazurin microplate assay. The assay is classed as functional, organism-based.
The test system of assay [1] is Mycobacterium tuberculosis. The assay is described as follows: Antituberculosis activity against Mycobacterium tuberculosis H37Ra by green fluorescent protein microplate assay. It counts as functional.
The next assay concerns Plasmodium falciparum. Put plainly: Antimalarial activity against Plasmodium falciparum K1 after 18 hrs by [G-3H]hypoxanthine uptake assay. Particulars: K1, 18 h. The assay is classed as functional, organism-based. Put shortly: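 Plasmodium falciparum K1, a multidrug-resistant strain, tested by the microculture radioisotope technique.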
The next assay has as its system KB. The assay is described as follows: Cytotoxicity against human KB cells after 45 hrs by resazurin microplate assay. The assay is classed as functional, cell-based. The essentials: as §1
In another assay the test system is MCF7. Put plainly: Cytotoxicity against human MCF7 cells after 45 hrs by resazurin microplate assay. It counts as functional, cell-based. The note with it: MCF7, 45 h. The essentials: as §1

Converted amounts (≈) assume the structure as drawn. Some results are limits rather than exact numbers.

On to `C=C1C(=O)O[C@@H]2C[C@]34O[C@H]3CC[C@H](C)[C@@]4(C)C[C@]12O`, for which the IC50 in the assay with Vero stood at 9.4 µM; in the assay with NCI-H187, 5.8 µM; with Candida albicans, 7.8 µM; with Plasmodium falciparum, 13 µM; in the assay with KB, 10 µM; in the assay on MCF7, 10 µM. Moreover, the lowest concentration to inhibit growth in assay [1] (MIC) was 47 µM (≈ 12.4 µg/mL).
In the case of `C=C1C(=O)O[C@@H]2C[C@]3(O)[C@H](O)CC[C@H](C)[C@@]3(C)C[C@]12O`, the IC50 was 8.5 µM in the assay with Vero; 7.2 µM with NCI-H187; greater than 177 µM in the assay with Candida albicans; greater than 35 µM with Plasmodium falciparum; 5 µM with KB; 15 µM in the assay on MCF7. In assay [1], this compound yielded an MIC greater than 177 µM.
Turning to `CC1=C2C[C@]3(C)[C@@H](C)CC[C@@H](O)[C@@]3(O)C[C@H]2OC1=O` [MAIRETOLIDE F], the IC50 in the assay on Vero was greater than 188 µM; in the assay on NCI-H187, greater than 188 µM; in the assay on Candida albicans, greater than 188 µM; in the assay with Plasmodium falciparum, greater than 38 µM; with KB, greater than 188 µM; in the assay on MCF7, greater than 188 µM. For the same compound, the MIC in assay [1] was greater than 188 µM.
Turning to `C[C@H]1CC[C@@H]2O[C@@]23C[C@H]2OC(=O)C(CO)=C2C[C@]13C`, the IC50 was greater than 189 µM in the assay with Vero; greater than 189 µM in the assay with NCI-H187; greater than 189 µM with Candida albicans; greater than 38 µM in the assay on Plasmodium falciparum; greater than 189 µM in the assay on KB; greater than 189 µM with MCF7. The compound further came in with an MIC in assay [1] greater than 189 µM.
As to `C=C1C(=O)O[C@@H]2C[C@]3(O)[C@H](OC)CC[C@H](C)[C@@]3(C)C[C@]12O`, the IC50 with Vero is 3.9 µM; in the assay with NCI-H187, 3.8 µM; in the assay with Candida albicans, greater than 169 µM; in the assay on Plasmodium falciparum, 8.1 µM; with KB it was 21 µM; in the assay with MCF7 it was 15 µM. The MIC in assay [1] came out at 42 µM (≈ 12.4 µg/mL).

What is called IC50 is the concentration at which inhibition is half-maximal. What is called MIC is the lowest concentration that inhibits growth of the organism.

The record behind these values is ChEMBL document CHEMBL1157059, “Eremophilane-type sesquiterpenes from the fungus Xylaria sp. BCC 21097” (J Nat Prod, 2010).
